This note sets out measurements from ChEMBL document CHEMBL1152611, “Indene-based frameworks targeting the 5-HT6 serotonin receptor: ring constraint in indenylsulfonamides using cyclic amines and structurally abbreviated counterparts” (Bioorg Med Chem, 2009).

Each structure is given as a SMILES string. pEC50, pIC50, pKi: −log10 of the molar value.

In assay [1] the target is T1, 5-hydroxytryptamine receptor 6 (Homo sapiens, UniProt P50406). Nature of the assay: Binding affinity to 5HT6 receptor.
T1 sequence (P50406 whole entry): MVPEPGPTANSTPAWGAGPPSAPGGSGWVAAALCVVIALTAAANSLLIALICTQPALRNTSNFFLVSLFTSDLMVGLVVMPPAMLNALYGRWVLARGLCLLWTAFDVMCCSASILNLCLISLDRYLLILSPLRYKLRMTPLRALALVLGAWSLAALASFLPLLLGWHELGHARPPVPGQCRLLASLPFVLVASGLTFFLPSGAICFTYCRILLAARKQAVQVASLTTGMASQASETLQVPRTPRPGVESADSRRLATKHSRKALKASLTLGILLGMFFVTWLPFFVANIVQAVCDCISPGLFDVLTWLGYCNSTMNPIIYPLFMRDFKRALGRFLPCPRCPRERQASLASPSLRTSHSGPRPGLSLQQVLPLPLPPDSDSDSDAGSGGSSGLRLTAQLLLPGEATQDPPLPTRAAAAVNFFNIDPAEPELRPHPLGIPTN
Assay [2] addresses T1, 5-hydroxytryptamine receptor 6. Nature of the assay: Antagonist activity at 5HT6 receptor. In kind it is functional.
Assay [3] shares this target. The experiment in a line: Displacement of [3H]LSD from human 5HT6 receptor expressed in HEK293 cells at 100 nM. It is filed as cell-based.
For assay [4] the target is unchanged. The experiment in a line: Displacement of [3H]LSD from human 5HT6 receptor expressed in HEK293 cells. It is filed as cell-based. An outline of the steps:
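Commercial HEK-293 membranes with human 5-HT6 diluted 1:40 in 50 mM Tris-HCl, 10 mM MgCl2, 0.5 mM EDTA, pH 7.4. Incubated with 2.7 nM [3H]-LSD and 22.9 µg protein for 60 min at 37 °C, then filtered on PEI-treated glass fibre. Nonspecific binding defined with 100 µM serotonin. Triplicate points; IC50 from a regression line, converted to Ki by Cheng-Prusoff.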

For assay [5] the target is unchanged. Nature of the assay: Antagonist activity at human 5HT6 receptor expressed in HEK293 cells assessed as inhibition of 5-HT-stimulated cAMP accumulation by HTRF assay relative to untreated control. It is filed as functional, cell-based. The procedure, abridged: (§1)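 HEK-293F cells stably expressing human 5-HT6, serum-starved overnight, 20,000 cells/well in Ham's F12 with 1 mM IBMX and 20 µM pargyline. Compound or DMSO vehicle (final DMSO ≤2%) added for 30 min at 37 °C, with 5-HT present in antagonist mode. HTRF cAMP detection with cryptate and XL-665, 1 h at room temperature, read at 665/620 nm.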

Assay [6] has the same target. Nature of the assay: Antagonist activity at human 5HT6 receptor expressed in HEK293 cells assessed as inhibition of 5-HT-stimulated cAMP accumulation by HTRF assay. It is filed as functional, cell-based. An outline of the steps: as §1
The target in assay [7] is T2, Alpha-2A adrenergic receptor (Homo sapiens, UniProt P08913).
T2 sequence (P08913 whole entry): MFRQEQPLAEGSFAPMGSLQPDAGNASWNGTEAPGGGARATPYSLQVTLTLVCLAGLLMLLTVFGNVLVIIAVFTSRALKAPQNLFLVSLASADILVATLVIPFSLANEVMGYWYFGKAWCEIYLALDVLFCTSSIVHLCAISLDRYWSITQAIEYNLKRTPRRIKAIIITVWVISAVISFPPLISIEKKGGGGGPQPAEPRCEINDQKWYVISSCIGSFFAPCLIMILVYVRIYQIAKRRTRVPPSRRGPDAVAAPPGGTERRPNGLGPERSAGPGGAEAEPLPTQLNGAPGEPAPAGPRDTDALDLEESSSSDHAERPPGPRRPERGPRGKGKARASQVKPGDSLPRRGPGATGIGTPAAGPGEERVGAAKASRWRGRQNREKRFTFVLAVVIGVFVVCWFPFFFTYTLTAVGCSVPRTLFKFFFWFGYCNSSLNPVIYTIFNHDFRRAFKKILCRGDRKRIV
Nature of the assay: Inhibition of human alpha-2a adrenergic receptor.

The target in assay [8] is T3, 5-hydroxytryptamine receptor 1A (Homo sapiens, UniProt P08908).
T3 sequence (P08908 whole entry): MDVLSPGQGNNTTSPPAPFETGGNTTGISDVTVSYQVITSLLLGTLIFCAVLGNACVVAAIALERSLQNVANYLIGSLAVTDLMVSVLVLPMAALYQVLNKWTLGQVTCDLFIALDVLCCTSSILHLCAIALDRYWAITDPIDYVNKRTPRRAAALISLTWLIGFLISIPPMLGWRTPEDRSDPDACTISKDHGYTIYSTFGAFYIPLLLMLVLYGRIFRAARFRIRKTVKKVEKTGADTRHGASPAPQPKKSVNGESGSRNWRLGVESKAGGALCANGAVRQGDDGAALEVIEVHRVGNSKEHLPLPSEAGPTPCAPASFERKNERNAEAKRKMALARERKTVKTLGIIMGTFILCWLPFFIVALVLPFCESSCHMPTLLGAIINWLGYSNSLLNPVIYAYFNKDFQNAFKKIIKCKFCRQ
The experiment in a line: Inhibition of human 5HT1A receptor.

In assay [9] the target is T4, 5-hydroxytryptamine receptor 2C (Homo sapiens, UniProt P28335).
T4 sequence (P28335 whole entry): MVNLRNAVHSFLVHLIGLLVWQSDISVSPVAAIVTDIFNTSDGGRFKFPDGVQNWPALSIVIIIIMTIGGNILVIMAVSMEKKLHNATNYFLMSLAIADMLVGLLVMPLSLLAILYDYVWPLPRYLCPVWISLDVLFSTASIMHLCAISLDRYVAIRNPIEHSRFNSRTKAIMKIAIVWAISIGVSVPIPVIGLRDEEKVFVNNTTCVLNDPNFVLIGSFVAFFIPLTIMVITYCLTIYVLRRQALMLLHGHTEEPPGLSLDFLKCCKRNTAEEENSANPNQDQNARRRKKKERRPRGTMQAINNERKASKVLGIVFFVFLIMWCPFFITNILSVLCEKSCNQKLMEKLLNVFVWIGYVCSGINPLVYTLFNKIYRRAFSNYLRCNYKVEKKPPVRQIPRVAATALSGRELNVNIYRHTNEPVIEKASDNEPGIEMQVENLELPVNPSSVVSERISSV
Nature of the assay: Inhibition of human 5HT2C receptor.

The target of assay [10] is Sodium-dependent serotonin transporter (Homo sapiens, UniProt P31645). The experiment in a line: Inhibition of human SERT.
Chain of Sodium-dependent serotonin transporter (P31645 whole entry): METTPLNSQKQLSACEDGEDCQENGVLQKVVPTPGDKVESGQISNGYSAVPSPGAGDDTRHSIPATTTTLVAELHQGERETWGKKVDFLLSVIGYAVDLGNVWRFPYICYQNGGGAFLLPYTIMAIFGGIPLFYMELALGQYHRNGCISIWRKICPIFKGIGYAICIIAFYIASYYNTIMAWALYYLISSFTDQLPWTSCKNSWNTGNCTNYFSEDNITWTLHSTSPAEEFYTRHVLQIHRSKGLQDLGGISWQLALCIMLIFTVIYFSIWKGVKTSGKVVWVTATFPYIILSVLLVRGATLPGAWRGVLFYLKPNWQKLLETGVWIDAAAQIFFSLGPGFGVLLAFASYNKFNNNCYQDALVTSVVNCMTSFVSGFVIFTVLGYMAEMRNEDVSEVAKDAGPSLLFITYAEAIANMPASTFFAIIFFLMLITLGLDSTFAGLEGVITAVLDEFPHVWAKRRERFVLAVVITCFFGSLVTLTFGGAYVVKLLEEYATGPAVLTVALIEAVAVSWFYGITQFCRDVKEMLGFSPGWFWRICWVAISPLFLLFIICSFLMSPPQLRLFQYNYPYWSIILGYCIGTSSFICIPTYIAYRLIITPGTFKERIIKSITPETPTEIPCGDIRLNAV
In assay [11] the target is T1, 5-hydroxytryptamine receptor 6. Nature of the assay: Agonist activity at 5HT6 receptor. It is filed as functional. An outline of the steps:
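HEK-293F cells stably expressing human 5-HT6, kept overnight in serum-free medium, then 20,000 cells/well in Ham's F12 with 1 mM IBMX and pargyline. Compound (DMSO at most 2% final) added for 30 min at 37 °C without 5-HT. cAMP measured by HTRF (cryptate plus XL-665), 1 h at room temperature, 665/620 nm ratio read.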

The target is the same in assay [12]. The experiment in a line: Agonist activity at human 5HT6 receptor expressed in HEK293 cells assessed as stimulation of cAMP accumulation by HTRF assay relative to control. It is filed as functional, cell-based. An outline of the steps: as §1
In assay [13] the target is T5, Adrenergic receptor alpha-1 (Rattus norvegicus, UniProt P15823+P23944+P43140).
T5 sequence (P15823 whole entry): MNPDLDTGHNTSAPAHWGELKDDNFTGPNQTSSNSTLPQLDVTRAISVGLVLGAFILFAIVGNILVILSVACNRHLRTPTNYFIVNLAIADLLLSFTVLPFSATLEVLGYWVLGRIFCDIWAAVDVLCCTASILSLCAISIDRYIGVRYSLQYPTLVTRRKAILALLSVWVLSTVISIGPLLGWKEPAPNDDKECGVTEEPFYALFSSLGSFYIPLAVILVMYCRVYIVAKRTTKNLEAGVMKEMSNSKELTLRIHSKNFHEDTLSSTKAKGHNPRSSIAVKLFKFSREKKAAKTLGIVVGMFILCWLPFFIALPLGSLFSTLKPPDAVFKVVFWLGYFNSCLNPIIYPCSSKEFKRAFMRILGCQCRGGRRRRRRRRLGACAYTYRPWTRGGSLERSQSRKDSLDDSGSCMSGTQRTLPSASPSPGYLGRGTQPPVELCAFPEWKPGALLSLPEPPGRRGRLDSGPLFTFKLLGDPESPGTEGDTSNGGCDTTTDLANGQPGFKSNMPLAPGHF
T5 sequence (P23944 whole entry): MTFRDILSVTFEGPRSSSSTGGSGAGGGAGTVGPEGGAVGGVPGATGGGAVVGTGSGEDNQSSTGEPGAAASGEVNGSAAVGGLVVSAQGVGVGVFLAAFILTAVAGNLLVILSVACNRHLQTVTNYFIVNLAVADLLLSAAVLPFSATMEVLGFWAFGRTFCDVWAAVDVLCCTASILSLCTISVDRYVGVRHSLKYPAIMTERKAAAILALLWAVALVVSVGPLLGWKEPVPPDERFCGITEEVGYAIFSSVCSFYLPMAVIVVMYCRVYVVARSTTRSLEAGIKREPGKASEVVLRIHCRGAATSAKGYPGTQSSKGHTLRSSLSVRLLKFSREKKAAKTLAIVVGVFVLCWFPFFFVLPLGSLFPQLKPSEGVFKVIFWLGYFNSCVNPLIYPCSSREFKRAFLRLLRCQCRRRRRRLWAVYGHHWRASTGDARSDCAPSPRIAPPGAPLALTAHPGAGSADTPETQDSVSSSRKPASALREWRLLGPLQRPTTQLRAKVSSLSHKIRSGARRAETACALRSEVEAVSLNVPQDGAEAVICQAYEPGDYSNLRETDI
T5 sequence (P43140 whole entry): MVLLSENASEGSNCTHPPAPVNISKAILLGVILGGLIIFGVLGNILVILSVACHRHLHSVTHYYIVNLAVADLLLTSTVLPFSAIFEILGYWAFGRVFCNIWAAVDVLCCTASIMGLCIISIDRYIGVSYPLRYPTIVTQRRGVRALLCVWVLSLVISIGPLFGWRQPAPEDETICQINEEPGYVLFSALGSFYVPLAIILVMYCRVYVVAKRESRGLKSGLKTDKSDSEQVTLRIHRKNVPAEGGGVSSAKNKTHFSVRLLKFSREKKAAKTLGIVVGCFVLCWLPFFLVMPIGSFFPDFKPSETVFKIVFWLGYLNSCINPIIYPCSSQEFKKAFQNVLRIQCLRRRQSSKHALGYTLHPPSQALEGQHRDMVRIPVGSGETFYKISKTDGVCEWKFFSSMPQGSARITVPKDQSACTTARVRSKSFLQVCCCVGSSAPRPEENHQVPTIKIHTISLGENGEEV
Nature of the assay: Inhibition of rat alpha1 adrenergic receptor.

The compound `CN(C)Cc1cn(S(=O)(=O)c2ccccc2)c2ccccc12` had a pKi in [1] of 8.52. The compound further had a negative logarithm of the IC50 (pIC50) in [2] of 6.06.
`CC1=CC(C)(C)c2ccc(NS(=O)(=O)c3c(Cl)nc4sccn34)cc21` yielded an inhibition in [3] of 75%. In addition, the pKi in assay [4] was 7.10. For the same compound, the Imax in assay [5] was 92%. Besides, the pIC50 in assay [6] was 5.62; in [7] it was less than 5.00; in assay [8] it was less than 5.00; in assay [9] it was less than 5.00; in assay [10] it was less than 5.00.
As for `O=S(=O)(Nc1ccc2[nH]cc(C[C@H]3CCCN3)c2c1)c1ccc(C(F)(F)F)cc1`, in [1], the pKi was 9.40. The pEC50 in assay [11] is 8.35.
The compound `Cc1c(S(=O)(=O)Nc2ccc3c(c2)C([C@H]2CCN(C)C2)=CC3)sc2ccc(Cl)cc12` gave an inhibition in assay [3] of 57%.
With `COc1cc2c(cc1NS(=O)(=O)c1c(Cl)nc3sccn13)C(C)=C(C)C2`, in [3], the inhibition came out at 84%. In [4], this compound showed a pKi of 7.19. In addition, in assay [5], the Imax was determined as 10%. Also, in assay [12], the Emax is 49%. In addition, the IC50 in [13] was greater than 10 µM. In addition, the negative logarithm of the IC50 (pIC50) in assay [7] was less than 6.00; in [8], less than 5.00; in assay [9], less than 6.00; in [10] it was less than 5.00.
For `CC1=C(C2CCCN(C)C2)c2cc(NS(=O)(=O)c3c(Cl)nc4sccn34)ccc2C1` (stereo unspecified), in [3], the inhibition amounted to 86%. This compound also gave a pKi in assay [4] of 7.74. In addition, the Imax in assay [5] worked out at 28%. The pIC50 in assay [7] was 5.92; in assay [8], less than 5.00.
The compound `Cc1cn(S(=O)(=O)c2ccc(N)cc2)c2ccccc12` showed a pIC50 in assay [2] of 6.49.
For `CC1=C(C2CCCN(C)C2)c2cc(NS(=O)(=O)c3sc4ccc(Cl)cc4c3C)ccc2C1` (stereo unspecified), the inhibition in [3] amounted to 22%.
With `O=S(=O)(Nc1ccc2[nH]cc(C[C@@H]3CCCN3)c2c1)c1ccc(C(F)(F)F)cc1`, in assay [1], the pKi is 8.00. This compound also showed a pIC50 in [2] of 7.67.
